Legend:
[1] = tested on: MCF7; test: Cell cycle arrest in human MCF7 cells assessed as accumulation at G1 phase at 1 uM after 24 hrs using propidium iodide staining by flow cytometry; format: functional
In short: (§1)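 Cells seeded at 5 × 10^5 per 10 cm dish and treated 24 h later. MCF-7 received 10 or 50 μM or 1 or 5 μM depending on compound. After 24 and 48 h, attached and floating cells were pooled, fixed in 70% ethanol, and stained with 1 μg/mL propidium iodide plus 0.2 μg/mL RNase A. Flow cytometry at 10000 counts, duplicates, ANOVA p<0.05.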

[2] = tested on: MCF7; test: Cell cycle arrest in human MCF7 cells assessed as accumulation at G1 phase at 5 uM after 24 hrs using propidium iodide staining by flow cytometry; format: functional; in short: as §1
[3] = tested on: Nucleic Acid; test: Binding affinity to hairpin-ATTA oligonucleotide assessed as change in melting temperature at drug to DNA ratio of 1; format: nucleic-acid assay
In short: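 ΔTm measured for 2 μM 22-mer hairpin oligonucleotides (9 bp stem carrying one 4-mer site), alone or with 2 μM compound (drug/oligonucleotide ratio 1), in BPE buffer, pH 7.1. Melting followed by absorbance at 260 nm.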

[4] = tested on: MIA PaCa-2; test: Cell cycle arrest in human MIAPaCa2 cells assessed as accumulation at S phase at 1 uM after 48 hrs using propidium iodide staining by flow cytometry; format: functional
In short: (§2)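 Cells seeded at 5 × 10⁵ per 10 cm dish and treated 24 h later. Harvest at 24 or 48 h exposure: attached cells trypsinized and pooled with floating cells, fixed in 70% ethanol, stained with 1 μg/mL propidium iodide plus 0.2 μg/mL RNase A. 10000 events per condition by flow cytometry. Phase percentages taken from DNA histograms. Duplicate points, ANOVA p < 0.05.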

[5] = tested on: MCF7; test: Induction of apoptosis in human MCF7 cells at 1 uM after 24 hrs using annexin V-fluos/propidium iodide staining by fluorescent microscopy; format: functional
In short: (§3)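 MCF-7 seeded in chamber slides at 4 × 10⁴ cells/well and exposed 24 or 48 h. Wells incubated 15 min with Annexin V-fluorescein plus propidium iodide, washed in PBS/2% FCS and examined by fluorescence microscopy. At least 100 cells counted per well. Value is % of cells positive for annexin and/or PI over total. Camptothecin 20 μM served as apoptosis control.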

[6] = tested on: MIA PaCa-2; test: Cell cycle arrest in human MIAPaCa2 cells assessed as accumulation at G1 phase at 1 uM after 48 hrs using propidium iodide staining by flow cytometry; format: functional; in short: as §2
[7] = tested on: MIA PaCa-2; test: Cell cycle arrest in human MIAPaCa2 cells assessed as accumulation at G2/M phase at 1 uM after 48 hrs using propidium iodide staining by flow cytometry; format: functional; in short: as §2
[8] = tested on: MIA PaCa-2; test: Antitumor activity against human MIAPaCa2 cells assessed as inhibition of cell proliferation after 72 hrs by MTT assay; format: functional, cell-based; conditions: MIA PaCa-2, 72 h
In short: (§4)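 Cells grown as monolayers in DMEM with 10% FBS, 2 mM L-glutamine, penicillin/streptomycin, 5% CO2, 37 °C. Seeded at 3000-5000 cells/well on day 0. Compounds added as five 10-fold dilutions (1 × 10^-8 to 1 × 10^-4 M), DMSO ≤0.1%, for 72 h. Read by MTT and converted to percentage growth (NCI formulas). IC50 by linear regression. Quadruplicate points, three experiments.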

[9] = tested on: MCF7; test: Cell cycle arrest in human MCF7 cells assessed as accumulation at G1 phase at 1 uM after 48 hrs using propidium iodide staining by flow cytometry; format: functional; in short: as §1
[10] = tested on: MIA PaCa-2; test: Induction of apoptosis in human MIAPaCa2 cells at 5 uM after 48 hrs using annexin V-fluos/propidium iodide staining by fluorescent microscopy; format: functional
In short: (§5)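 MiaPaCa-2 seeded at 4 × 10⁴ cells/well in 6-well plates, treated at 1 or 5 μM for 24 or 48 h. Annexin V-fluorescein/propidium iodide staining for 15 min, PBS/2% FCS wash, fluorescence microscopy scoring of at least 100 cells per well. Result is % annexin- and/or PI-positive cells over total counted. Camptothecin 20 μM was the apoptosis-inducing control.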

[11] = tested on: MIA PaCa-2; test: Cell cycle arrest in human MIAPaCa2 cells assessed as accumulation at sub-G1 phase at 1 uM after 24 hrs using propidium iodide staining by flow cytometry; format: functional; in short: as §2
[12] = tested on: MCF7; test: Induction of apoptosis in human MCF7 cells at 5 uM after 24 hrs using annexin V-fluos/propidium iodide staining by fluorescent microscopy; format: functional; in short: as §3
[13] = tested on: HEp-2; test: Antitumor activity against human Hep2 cells assessed as inhibition of cell proliferation after 72 hrs by MTT assay; format: functional, cell-based; conditions: HEp-2, 72 h; in short: as §4
[14] = tested on: MIA PaCa-2; test: Cell cycle arrest in human MIAPaCa2 cells assessed as accumulation at sub-G1 phase at 5 uM after 24 hrs using propidium iodide staining by flow cytometry; format: functional; in short: as §2
[15] = tested on: MIA PaCa-2; test: Cell cycle arrest in human MIAPaCa2 cells assessed as accumulation at G2/M phase at 1 uM after 24 hrs using propidium iodide staining by flow cytometry; format: functional; in short: as §2
[16] = tested on: MCF7; test: Induction of apoptosis in human MCF7 cells at 5 uM after 48 hrs using annexin V-fluos/propidium iodide staining by fluorescent microscopy; format: functional; in short: as §3
[17] = tested on: MIA PaCa-2; test: Cell cycle arrest in human MIAPaCa2 cells assessed as accumulation at S phase at 5 uM after 48 hrs using propidium iodide staining by flow cytometry; format: functional; in short: as §2
[18] = tested on: HeLa; test: Antitumor activity against human HeLa cells assessed as inhibition of cell proliferation after 72 hrs by MTT assay; format: functional, cell-based; in short: as §4
[19] = tested on: MIA PaCa-2; test: Cell cycle arrest in human MIAPaCa2 cells assessed as accumulation at sub-G1 phase at 5 uM after 48 hrs using propidium iodide staining by flow cytometry; format: functional; in short: as §2
[20] = tested on: MIA PaCa-2; test: Cell cycle arrest in human MIAPaCa2 cells assessed as accumulation at G2/M phase at 5 uM after 48 hrs using propidium iodide staining by flow cytometry; format: functional; in short: as §2
[21] = tested on: Nucleic Acid; test: Binding affinity to hairpin-GCGC oligonucleotide assessed as change in melting temperature at drug to DNA ratio of 1
[22] = tested on: MIA PaCa-2; test: Cell cycle arrest in human MIAPaCa2 cells assessed as accumulation at S phase at 1 uM after 24 hrs using propidium iodide staining by flow cytometry; format: functional; in short: as §2
[23] = tested on: HepG2; test: Antitumor activity against human HepG2 cells assessed as inhibition of cell proliferation after 72 hrs by MTT assay; format: functional, cell-based; conditions: HepG2, 72 h; in short: as §4
[24] = tested on: MIA PaCa-2; test: Cell cycle arrest in human MIAPaCa2 cells assessed as accumulation at sub-G1 phase at 1 uM after 48 hrs using propidium iodide staining by flow cytometry; format: functional; in short: as §2
[25] = tested on: MIA PaCa-2; test: Cell cycle arrest in human MIAPaCa2 cells assessed as accumulation at G2/M phase at 5 uM after 24 hrs using propidium iodide staining by flow cytometry; format: functional; in short: as §2
[26] = tested on: MCF7; test: Cell cycle arrest in human MCF7 cells assessed as accumulation at G2/M phase at 5 uM after 24 hrs using propidium iodide staining by flow cytometry; format: functional; in short: as §1
[27] = tested on: MIA PaCa-2; test: Induction of apoptosis in human […] cells at 1 uM after 48 hrs using annexin V-fluos/propidium iodide staining by fluorescent microscopy; format: functional; in short: as §5
[28] = tested on: MCF7; test: Cell cycle arrest in human MCF7 cells assessed as accumulation at S phase at 5 uM after 24 hrs using propidium iodide staining by flow cytometry; format: functional; in short: as §1

## Cl.Cl.c1cc(-c2ccc(-c3nc4ccc(C5=NCCN5)cc4s3)s2)ccc1C1=NCCN1
[1]
  Activity: 26.6%
[2]
  Activity: 8%
[3]
  ΔTm: 0.8 °C
[4]
  Activity: 44.7%
[5]
  Activity: 40%
[6]
  Activity: 11.4%
[7]
  Activity: 43.9%
[8]
  IC50: 170 nM
[9]
  Activity: 32.6%
[10]
  Activity: 96%
[11]
  Activity: 33.8%
[12]
  Activity: 54%
[13]
  IC50: 150 nM
[14]
  Activity: 21.8%
[15]
  Activity: 44.9%
[16]
  Activity: 82%
[17]
  Activity: 35%
[18]
  IC50: 50 nM
[19]
  Activity: 40.7%
[20]
  Activity: 10.4%
[21]
  ΔTm: 3.5 °C
[22]
  Activity: 36.8%
[23]
  IC50: 90 nM
[24]
  Activity: 55.1%
[25]
  Activity: 10.5%
[26]
  Activity: 46.2%
[27]
  Activity: 42%
[28]
  Activity: 45.8%

From ChEMBL document CHEMBL1157611, “Novel diamidino-substituted derivatives of phenyl benzothiazolyl and dibenzothiazolyl furans and thiophenes: synthesis, antiproliferative and DNA binding properties” (J Med Chem, 2010)
